# Compounds with a hit are over-represented: about 2.4% of the library has one in this group of screens.
# EBV gp42 inh – blocks Epstein-Barr virus glycoprotein 42 binding. inhibition, % (tested at 21.74 µM). Q1HVG2. Fluorescence polarization binding assay, mP read-out. 220,000 tested, 0.42% active; in the data active = inhibition above about 50%
# LANA-H2B inh – blocks KSHV LANA binding to histone H2A/H2B; 320,000 tested, 0.6% active; Q9QR71; inhibition, % (no concentration beside the values); cell-free LANA-H2A/H2B peptide, fluorescence polarization; in the data active = inhibition mostly above about 10%, no sharp cut-off; inactive = mostly below about 6.7%
# RanGTP-Imp inh – inhibitors of RanGTP-importin-beta interaction, primary screen, biochemical, FRET, CFP-Ran, YFP-importin-beta, homogeneous; cell-free CFP-Ran/YFP-importin-beta FRET ratio; 300,000 tested, 1.1% active; inhibition, % (no concentration beside the values);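 active = more than half of the replicate wells show a fall in the fluorescence ratio signal beyond about 16%, limit read from the data, passing the limit was not always enough; inconclusive = exactly half of the replicate wells pass the set limit; inactive = fewer than half of replicates pass the limit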;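 note: 0% = DMSO wells and 100% = Ran loaded with GDP instead of GTP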
# MEX-5 binding – C. elegans MEX-5 TCR-2 RNA binding activity | MEX-5/FITC-TCR2 RNA binding, fluorescence polarization; active compounds read low | activity score (negative = inhibition of binding), % at 10 µM | AID 1832 | 300,000 tested, 0.38% active;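 active = inhibition past about -25% in most replicates, and total fluorescence under double the plate's negative control median, limit read from the data; inconclusive = replicates evenly split on the limit, or fluorescence at least double controls; inactive = too little inhibition in most replicates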;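 note: 0% = DMSO and -100% = 5 µM competing unlabeled TCR2 RNA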
# Runt-CBFb FRET – blocks binding of human RUNX1 Runt domain to CBFb. Q01196+Q13951. Cerulean-Runt/Venus-CBFb FRET ratio 530/480, 1 h. inhibition, % at 20 µM. 220,000 tested, 0.46% active;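 active = inhibition over about 50% at 20 µM in the single-dose screen, limit read from the data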;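 note: 0% = DMSO wells and 100% = excess unlabeled CBFb competitor control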
# Target sequence (Q01196 whole entry, looked up, the tested form may be a part): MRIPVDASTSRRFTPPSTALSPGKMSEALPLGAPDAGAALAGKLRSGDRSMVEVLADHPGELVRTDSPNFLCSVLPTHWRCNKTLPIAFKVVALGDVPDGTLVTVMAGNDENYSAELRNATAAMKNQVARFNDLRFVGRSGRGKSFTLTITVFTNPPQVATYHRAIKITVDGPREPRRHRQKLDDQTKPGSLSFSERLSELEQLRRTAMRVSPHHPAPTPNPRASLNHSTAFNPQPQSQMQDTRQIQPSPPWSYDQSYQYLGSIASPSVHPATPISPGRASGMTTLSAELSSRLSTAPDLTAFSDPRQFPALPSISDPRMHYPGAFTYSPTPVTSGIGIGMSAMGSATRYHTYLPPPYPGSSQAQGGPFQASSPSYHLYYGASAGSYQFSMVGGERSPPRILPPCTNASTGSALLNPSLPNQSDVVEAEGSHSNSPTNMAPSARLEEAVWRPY
# Target sequence (Q13951 whole entry, looked up, the tested form may be a part): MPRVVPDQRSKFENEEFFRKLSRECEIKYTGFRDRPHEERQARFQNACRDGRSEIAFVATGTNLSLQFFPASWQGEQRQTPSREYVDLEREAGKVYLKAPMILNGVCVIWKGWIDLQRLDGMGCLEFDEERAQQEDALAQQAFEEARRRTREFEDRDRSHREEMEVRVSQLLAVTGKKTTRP
#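 test system = Cerulean-Runt domain fusion protein, energy donor | probe or stimulus = Venus-CBFb binding partner, 100 nM | incubation = two 1 h room-temperature incubations shielded from light | detection = fluorescence energy transfer, 422 nm excitation, 530/480 nm emission | measure = loss of energy transfer signal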
# Runt-SMMHC FRET – Runt domain-CBFb-SMMHC interaction inhibition. Q01196+Q13951. inhibition, % at 20 µM. Cerulean-Runt/Venus-CBFb-SMMHC FRET ratio 530/480, 1 h. AID 1434. 220,000 tested, 0.74% active;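 active = mean inhibition across duplicate retests at 20 µM reaching about 50%, limit read from the data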;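 note: 0% = DMSO wells and 100% = wells with excess untagged CBFb-SMMHC; inhibitors lower the FRET ratio by blocking Runt binding to CBFb-SMMHC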
# * marks the source's active call; other numbers are inactive results; ? = inconclusive; nt = not tested or not shown; + = active, no number.
SMILES,EBV gp42 inh,LANA-H2B inh,RanGTP-Imp inh,MEX-5 binding,Runt-CBFb FRET,Runt-SMMHC FRET
CCc1ccc(C2NC(C(=O)O)CS2)cc1 (configuration not stated),-16,nt,nt,nt,2,-9
CCOc1cc(CN2CCC(n3nccc3NC(=O)C3CC3)CC2)ccc1O,nt,-2,1,-2,nt,nt
Cc1nn(C)c(C(=O)Nc2ccc(S(=O)(=O)NC34CC5CC(CC(C5)C3)C4)cc2)c1Br,1,57*,?,3,-1,-6
CCc1ccc(OCC(=O)Nc2ccc(S(=O)(=O)N3CCCC3)cc2)c(Br)c1,-7,3,1,-1,1,-29
O=C(Nc1ccc(CN2CCOCC2)cc1)c1ccc(-c2cccc([N+](=O)[O-])c2)o1,nt,26*,1,0,nt,nt
O=C(NCc1ccccc1)NC1(C(=O)N2CCN3CCCC3C2)CCCCC1 (configuration not stated),-10,-2,-1,-2,-1,-2
N#CC1=C(N)OC2=C(CCC/C2=C/c2ccoc2)C1c1ccoc1 (configuration not stated),-4,nt,2,-18,14,11
CCc1nnc(NC(=O)C(C)Sc2ccccc2)s1 (configuration not stated),-11,6,25*,2,0,0
Nc1c(C(=O)NCC2CCCO2)sc2nc3c(c(-c4ccco4)c12)CC/C3=C\c1ccco1 (configuration not stated),98*,nt,nt,nt,29,-3
CC1CCCN(Cc2nc3c(c(=O)n(C)c(=O)n3C)n2CC(N)=O)C1 (configuration not stated),-1,13*,2,0,4,1
CCO[C@@H]1OC(C(=O)NC2CC2)=C[C@H](C2CC2)[C@H]1CCCO,2,-1,30*,-1,-1,0
COc1ccc(C2C(C(=O)c3ccco3)=C(O)C(=O)N2CC2CCCO2)cc1OC (configuration not stated),nt,19*,7,-1,nt,nt
CCCC(C)NC(=S)Nc1cc(C)cc(C)c1 (configuration not stated),8,-1,-3,1,-4,1
COc1ccccc1NS(=O)(=O)c1cccc(C(=O)N/N=C/c2c(CO)cnc(C)c2O)c1,nt,-1,nt,nt,nt,nt
COc1cccc(Nc2ncccc2C(=O)NCc2ccccc2)c1,68*,nt,nt,nt,2,-22
O=C(NCc1ccccc1F)c1ccc2c(c1)OCO2,2,0,16*,1,1,1
CC(=O)NNc1cc(N2CCOCC2)nc(N2CCOCC2)n1,-8,-3,83*,4,49,86*
CCC1(CC)NC(=O)N(CC(=O)OC(C)C(=O)Nc2ccc(Cl)cn2)C1=O (configuration not stated),nt,-2,-8,4,nt,nt
O=C1C2CCCN2C(=O)N1CCCCN1CCN(CCO)CC1 (configuration not stated),6,-1,1,2,0,0
O=c1cc(-c2ccccc2Cl)oc2c(NS(=O)(=O)c3cc(Cl)cc(Cl)c3O)ccc(O)c12,7,0,-8,-55*,-2,-10
O=C(CSC1CS(=O)(=O)c2cc([N+](=O)[O-])ccc21)NNC(=O)c1ccccc1 (configuration not stated),-11,0,18*,0,-1,-2
CCN1/C(=C/C=C/C=C/c2sc3ccccc3[n+]2CC)Sc2ccccc21,31,3,0,6,17,20
Cc1ccc(/C=C2\C(=N)N3N=C(CC(=O)N4CCOCC4)SC3=NC2=O)o1,nt,18*,4,-5,nt,nt
O=C(CN(C(=O)CCC(=O)Nc1ccccn1)c1ccccc1F)NCc1ccc2c(c1)OCO2,nt,-1,6,-3,nt,nt
O=C(O)c1ccc(C=C(c2nc3ccccc3s2)c2nc3ccccc3s2)cc1,0,-5,-1,4,-6,-2
SMILES,EBV gp42 inh,LANA-H2B inh,RanGTP-Imp inh,MEX-5 binding,Runt-CBFb FRET,Runt-SMMHC FRET
Cc1ccc(C)c(NC(=O)CN(C)C(=O)c2ccc3[nH]c4c(c3c2)CC(C)CC4)c1 (configuration not stated),nt,-8,26*,0,nt,nt
COc1ccc(C2CC(c3ccccc3)n3nc(NC(=O)c4cccs4)nc3N2)cc1 (configuration not stated),69*,-5,?,1,0,-2
CCOC(=O)c1cc2c(=O)n3cccc(C)c3nc2n(C)c1=N,-8,nt,nt,nt,12,38
COCCn1c(C)cc2c(c1=O)C(c1ccccc1F)C(C#N)=C(N)O2 (configuration not stated),-11,4,63*,-2,6,33
CCOC(=O)c1ccc(S(=O)(=O)NC2CCC(C)CC2)cc1 (configuration not stated),nt,-2,nt,nt,nt,nt
Oc1ccccc1N1CCN(CC(O)COCc2ccccc2Cl)CC1 (configuration not stated),-7,-3,3,3,-1,4
CC(=O)N1N=C(c2ccccc2)CC1c1cccs1 (configuration not stated),nt,-1,3,0,nt,nt
O=S(=O)(c1cccc(-c2csc(-c3cccnc3)n2)c1)N1CCOCC1,8,0,?,-27*,0,-2
Cc1ccc(S(=O)(=O)Nc2ccccc2C(=O)N2CCN(C)CC2)cc1,nt,102*,0,1,nt,nt
CCC(=O)NNC(=O)Cc1c(C)n(C(=O)c2ccc(Cl)cc2)c2ccc(OC)cc12,nt,1,0,-1,nt,nt
O=C(NCCc1ccc(Cl)cc1)C1CCC(=O)N1Cc1ccccc1Cl (configuration not stated),-19,13*,3,1,-3,-6
Cn1ccnc1SCC(=O)Nc1ccc(Cl)cn1,-20,-4,0,1,15,1
COc1ccc(NC(=O)c2cccs2)cc1,-15,-6,?,-4,-2,2
Cc1cc2oc(=O)cc(CSc3nc(N)cc(N)n3)c2cc1C(C)C,-24,0,?,2,-4,-1
Cc1occc1C(=O)NNC1=CC(=O)CC(C)(C)C1,-16,2,26*,0,2,0
CN(C)CCCNc1c2c(nc3cc(-c4cccc(F)c4)nn13)CCC2,-19,-5,27*,-1,0,2
COc1ccc(CCNC(=O)c2ccc(OCC(=O)N3CCOCC3)c(OC)c2)cc1OC,nt,2,0,4,nt,nt
O=C(CSc1nncn1-c1ccccc1)c1c[nH]c2ccccc12,-2,-6,5,-5,2,2
Cc1ccc(NC(=O)C(OC(=O)c2ccc(O)cc2)c2ccccc2)cc1Cl (configuration not stated),-3,1,-4,-4,0,0
COc1ccc(CCNC(=O)c2c(C)nc3ccccn23)cc1OC,-16,2,6,1,1,0
O=C(COC(=O)c1cncc(Br)c1)NCc1ccccc1,4,1,5,-1,0,-3
